Measured values reported in ChEMBL document CHEMBL1123287, “7-Aroyl-2,3-dihydrobenzo[b]furan-3-carboxylic acids and 7-benzoyl-2,3-dihydrobenzo[b]thiophene-3-carboxylic acids as analgesic agents” (1986).
≈ marks a conversion by molar mass, not a printed value.

Tests used:
Mus musculus [1] = organism: Mus musculus; experiment: Analgesic activity tested by phenylquinone induced writhing test in mice; format: functional
[2] = target: T1, Prostaglandin E synthase (Bos taurus) (UniProt Q95L14); experiment: Ability to inhibit prostaglandin synthetase ([3H]PGE2 synthesis) from [3H]arachidonic acid in bovine seminal vesicles
T1 sequence (whole entry): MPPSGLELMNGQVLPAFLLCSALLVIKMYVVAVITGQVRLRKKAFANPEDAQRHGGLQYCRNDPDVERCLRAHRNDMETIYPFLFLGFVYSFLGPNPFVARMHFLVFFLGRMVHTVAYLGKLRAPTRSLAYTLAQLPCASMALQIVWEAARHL
Procedure, shortened: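 Formation of [³H]-PGE₂ was measured at no fewer than four compound concentrations, each run in duplicate. ID₅₀, the dose expected to give 50% inhibition of prostaglandin synthesis, was read from dose-response lines.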

Mus musculus [3] = experiment: Compound was tested orally for its ability to induce gastric lesions in fasted mice (8-animals per group); format: functional; settings: Stomach, po
Procedure, shortened: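 Male mice (eight per group) fasted overnight, then dosed orally. Killed 4 h later; stomachs removed, stretched and examined for bleeding mucosal erosions. ED50 is the dose expected to cause observable mucosal damage in 50% of animals, calculated from dose-response lines.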

SMILES | ED50 (Mus musculus [1]) | ID50 [2] | ED50 (Mus musculus [3])
O=C(c1ccccc1)c1cc(F)cc2c1OCC2C(=O)O (stereo not given) | 2.9 mg/kg |  | 
O=C(c1ccccc1)c1cccc2c1COC2C(=O)O (stereo not given) | > 16 mg/kg | 5 µg/mL (≈ 18.6 µM) | 
O=C(c1ccccc1)c1cc(Cl)cc2c1S(=O)(=O)CC2C(=O)O (stereo not given) | > 5 mg/kg | > 50 µg/mL | 
O=C(c1ccccc1)c1cc(Cl)cc2c1[S+]([O-])CC2C(=O)O (stereo not given) | > 5 mg/kg | > 50 µg/mL | 
O=C(c1ccccc1)c1cccc2c1SCC2C(=O)O (stereo not given) | 0.6 mg/kg | 1.2 µg/mL (≈ 4.22 µM) | 13 mg/kg
Cc1cc(CC(=O)O)n(C)c1C(=O)c1ccc(Cl)cc1 [ZOMEPIRAC] | 0.6 mg/kg | 0.6 µg/mL (≈ 2.06 µM) | 8 mg/kg
O=C(c1ccccc1)c1cc(Br)cc2c1SCC2C(=O)O (stereo not given) | 1.3 mg/kg | 1.4 µg/mL (≈ 3.85 µM) | 
O=C(c1cccs1)c1cc(Cl)cc2c1OCC2C(=O)O (stereo not given) | > 4 mg/kg |  | 
COC(=O)C1COc2c(C(=O)c3ccccc3)cc(Cl)cc21 (stereo not given) | 13 mg/kg |  | 
O=C(c1ccccc1)c1cccc2c1OCC2C(=O)O (stereo not given) | 2.8 mg/kg | 0.7 µg/mL (≈ 2.61 µM) | 
O=C(c1ccc(Cl)cc1)c1cc(Cl)cc2c1OCC2C(=O)O (stereo not given) | > 4 mg/kg |  | 
O=C(c1ccccc1)c1cc(Cl)cc2c1OCC2C(=O)O (stereo not given) | 0.8 mg/kg | 0.25 µg/mL (≈ 0.826 µM) | 150 mg/kg
O=C(c1ccccc1)c1cc(Cl)cc2c1SCC2C(=O)O (stereo not given) | 0.8 mg/kg | 0.8 µg/mL (≈ 2.51 µM) | 23 mg/kg
Cc1cc(C(=O)c2ccccc2)c2c(c1)C(C(=O)O)CO2 (stereo not given) | 1.9 mg/kg | 2 µg/mL (≈ 7.08 µM) | 
O=C(c1ccccc1)c1ccc2c(c1)C(C(=O)O)CS2 (stereo not given) | > 10 mg/kg |  | 
O=C(c1ccccc1)c1cc(Br)cc2c1OCC2C(=O)O (stereo not given) | > 5 mg/kg |  | 
